Results reported in ChEMBL document CHEMBL4689842, “EUbOPEN Chemogenomics Library wave 1” (2021).
Where “and” joins values, the source holds several entries; their conditions need not be identical. Equal values may be shown once.

Test system: Fibroblast
Assay: Multiplex assay against human fibroblast
Format: toxicity, cell-based
Summary of the method: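 Live cells carried four stains from seeding: Hoechst33342, BioTracker Green Microtubule Cytoskeleton Dye, MitoTracker Red and Annexin V Alexa Fluor 680. They were imaged on a CQ1 microscope at 37°C and 5% CO2 after compound addition. Using CellPathfinder machine-learning gating, cells were split into Hoechst high-intensity objects or normal cells, normal cells into healthy, pyknosed or fragmented nuclei, and pyknosed cells into mitotic or apoptotic; tubulin, mitochondrial-mass and membrane-permeability phenotypes are per cents of healthy-nucleus cells.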

[1] = 12 h, 1 µM, compound concentration 1 uM, replicate 1
[2] = 12 h, 1 µM, compound concentration 1 uM, replicate 2
[3] = 12 h, 10 µM, compound concentration 10 uM, replicate 1
[4] = 12 h, 10 µM, compound concentration 10 uM, replicate 2
[5] = 24 h, 1 µM, compound concentration 1 uM, replicate 1
[6] = 24 h, 1 µM, compound concentration 1 uM, replicate 2
[7] = 24 h, 10 µM, compound concentration 10 uM, replicate 1
[8] = 24 h, 10 µM, compound concentration 10 uM, replicate 2
[9] = 48 h, 1 µM, compound concentration 1 uM, replicate 1
[10] = 48 h, 1 µM, compound concentration 1 uM, replicate 2
[11] = 48 h, 10 µM, compound concentration 10 uM, replicate 1
[12] = 48 h, 10 µM, compound concentration 10 uM, replicate 2

## O=C(NCCCC1CCCCC1)c1ccc(CNC(=O)c2cnn(-c3ccccc3)c2C(F)(F)F)cc1 [SR-321]
[1]
  Population Apoptotic (%): 68% [middle of 4 runs]
  Population Fragmented Nuclei (%): 20% and 21% and 28%
  Population Healthy Nuclei (%): 35% and 39% and 42%
  Population Hoechst High Intensity Objects (%): 12% and 11% and 10%
  Population Mitochondria Different-Phenotype (%): 13% [middle of 4 runs]
  Population Mitotic Cells (%): 36% [middle of 4 runs]
  Population Normal (%): 87% and 88% and 89%
  Population Pyknosed Nuclei (%): 39% [middle of 4 runs]
  Total Cell Count: 176 [middle of 4 runs]
[2]
  Population Membrane Permeable-Phenotype (%): 14% and 0% and 22%
  Population Normal (%): 91% and 78% and 92% and 56%
  Population Pyknosed Nuclei (%): 5% and 6% and 4%
  Total Cell Count: 72 [middle of 4 runs]
[3]
  Population Apoptotic (%): 50% and 60% and 77%
  Population Fragmented Nuclei (%): 23% [middle of 4 runs]
  Population Healthy Nuclei (%): 36% and 34% and 55%
  Population Hoechst High Intensity Objects (%): 10% and 9% and 6%
  Population Mitotic Cells (%): 49% [middle of 4 runs]
  Population Normal (%): 89% and 90% and 93%
  Population Pyknosed Nuclei (%): 46% and 38% and 43%
  Total Cell Count: 161 [middle of 4 runs]
[4]
  Population Healthy Nuclei (%): 71% and 66% and 69%
  Population Membrane Permeable-Phenotype (%): 5% and 2% and 0%
  Population Mitotic Cells (%): 80% and 81% and 44%
  Population Normal (%): 73% and 94% and 91% and 70%
  Total Cell Count: 103 [middle of 4 runs]
[5]
  Population Apoptotic (%): 31% and 58% and 66%
  Population Fragmented Nuclei (%): 20% [middle of 4 runs]
  Population Healthy Nuclei (%): 48% [middle of 4 runs]
  Population Hoechst High Intensity Objects (%): 13% [middle of 4 runs]
  Population Mitochondria Different-Phenotype (%): 6% [middle of 4 runs]
  Population Mitotic Cells (%): 68% and 41% and 33%
  Population Normal (%): 86% and 90% and 82% and 87%
  Population Pyknosed Nuclei (%): 33% [middle of 4 runs]
  Total Cell Count: 174 [middle of 4 runs]
[6]
  Population Membrane Permeable-Phenotype (%): 4% [middle of 4 runs]
  Population Mitochondria Different-Phenotype (%): 19% and 12% and 7%
  Population Mitotic Cells (%): 100% and 40% and 60%
  Population Normal (%): 85% and 95% and 89% and 56%
  Total Cell Count: 79 [middle of 4 runs]
[7]
  Population Apoptotic (%): 50% and 57% and 51% and 64%
  Population Fragmented Nuclei (%): 16% and 31% and 23%
  Population Healthy Nuclei (%): 42% [middle of 4 runs]
  Population Hoechst High Intensity Objects (%): 12% [middle of 4 runs]
  Population Mitotic Cells (%): 49% and 42% and 48% and 35%
  Population Normal (%): 85% and 90% and 89% and 87%
  Population Pyknosed Nuclei (%): 46% and 36% and 34%
  Total Cell Count: 148 [middle of 4 runs]
[8]
  Population Apoptotic (%): 33% and 44%
  Population Fragmented Nuclei (%): 20% and 42%
  Population Healthy Nuclei (%): 67% and 65% and 40%
  Population Membrane Permeable-Phenotype (%): 4% [middle of 4 runs]
  Population Mitotic Cells (%): 50% and 66% and 55%
  Population Normal (%): 93% and 81% and 92% and 63%
  Population Pyknosed Nuclei (%): 15% [middle of 4 runs]
  Total Cell Count: 103 [middle of 4 runs]
[9]
  Population Apoptotic (%): 75% and 54% and 59%
  Population Fragmented Nuclei (%): 29% and 25% and 21%
  Population Healthy Nuclei (%): 44% and 51% and 53%
  Population Hoechst High Intensity Objects (%): 16% and 14% and 15%
  Population Membrane Permeable-Phenotype (%): 36% and 26% and 20%
  Population Mitochondria Different-Phenotype (%): 2% and 6%
  Population Mitotic Cells (%): 24% and 45% and 40%
  Population Normal (%): 83% and 85% and 84%
  Population Pyknosed Nuclei (%): 26% and 22% and 24%
  Population Tubulin-Different-Phenotype (%): 38% and 34% and 20%
  Total Cell Count: 132 and 170 and 130
[10]
  Population Fragmented Nuclei (%): 14% and 19% and 13%
  Population Healthy Nuclei (%): 85% and 80%
  Population Hoechst High Intensity Objects (%): 13% and 9%
  Population Membrane Permeable-Phenotype (%): 16% and 10%
  Population Mitochondria Different-Phenotype (%): 1% and 0%
  Population Mitotic Cells (%): 0%
  Population Normal (%): 86% and 90%
  Population Pyknosed Nuclei (%): 1% and 0%
  Population Tubulin-Different-Phenotype (%): 28% and 17% and 14%
  Total Cell Count: 116 and 92 and 152
[11]
  Population Apoptotic (%): 63% and 65% and 75%
  Population Fragmented Nuclei (%): 27% and 40% and 39%
  Population Healthy Nuclei (%): 39% and 42%
  Population Hoechst High Intensity Objects (%): 15% and 13% and 9%
  Population Membrane Permeable-Phenotype (%): 15% and 23% and 22%
  Population Mitochondria Different-Phenotype (%): 10% and 23% and 14%
  Population Mitotic Cells (%): 36% and 35% and 24%
  Population Normal (%): 84% and 86% and 90%
  Population Pyknosed Nuclei (%): 33% and 16% and 21%
  Population Tubulin-Different-Phenotype (%): 46% and 52% and 68%
  Total Cell Count: 117 and 138 and 152
[12]
  Population Apoptotic (%): 50% and 100%
  Population Fragmented Nuclei (%): 21%
  Population Healthy Nuclei (%): 68% and 76% and 75%
  Population Hoechst High Intensity Objects (%): 8% and 14%
  Population Mitochondria Different-Phenotype (%): 7% and 5% and 11%
  Population Normal (%): 91% and 85%
  Population Tubulin-Different-Phenotype (%): 67% and 60% and 42%
  Total Cell Count: 108 and 85 and 70
